Data on 14 compounds can be found in ChEMBL document CHEMBL1122652, “Intensely potent morpholinyl anthracyclines” (J Med Chem, 1984).

A short description of series [1]: Partition coefficient (log P) was the log of ratio of concentration in octanol / water partitioned concentration in phosphate buffer at pH 7.4. The class given is physicochemical.
The subject of series [2] is Nucleic Acid. The experiment in a line: Inhibition of [3H]thymidine incorporation into proliferating L1210 cells. Format: functional, cell-based. To be noted: Mus musculus. The essentials:
(§1)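 Actively growing L1210 cells in culture were exposed to drug, which was first dissolved in Me2SO and diluted to 1% Me2SO final. Incorporation of [3H]thymidine into DNA or [3H]uridine into RNA was measured. ED50 is the drug concentration giving 50% inhibition.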
(In general: Dividing cells build labelled thymidine or BrdU into new DNA.)

For series [3], the system named is Mus musculus. The experiment in a line: Antitumor activity against mice baering P388 leukemia (10e6 cells) implanted ip on day 0, after treatment with single ip dose 4.0 mg/kg on day 1. The class given is functional. The settings on record: route intraperitoneal. In outline: (§2)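 Mice implanted ip with 10^6 P388 leukemia cells on day 0, then dosed ip either once on day 1 or on days 5, 9 and 13 once the tumour was systemic. Efficacy is T/C, the mean survival time of treated over control mice, expressed as %. T/C > 120% counts as active. The optimum dose is reported.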

The test system of series [4] is Calf thymus DNA. The experiment in a line: Change in thermal denaturation temperature of calf thymus DNA. Format: nucleic-acid assay. To be noted: Bos taurus. In outline:
(§3)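 Calf thymus DNA with drug at 5.2 X 10^-6 M in 0.01 M phosphate buffer pH 7 containing EDTA and 5% Me2SO. ΔTm is the thermal denaturation temperature of the DNA–drug complex minus that of DNA alone. Values <1 count as insignificant binding.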

The subject of series [5] is Nucleic Acid. Kind of series: Inhibition of [3H]uridine incorporation into proliferating L1210 cells. Format: functional, cell-based. The settings on record: Mus musculus. The essentials:
as §1

The subject of series [6] is Mus musculus. The experiment in a line: Antitumor activity against mice baering P388 leukemia (10e6 cells) implanted ip on day 0, after treatment with single ip dose 0.25 mg/kg on day 1. The class given is functional. The settings on record: route intraperitoneal. The essentials:
as §2

The subject of series [7] is Mus musculus. The experiment in a line: Antitumor activity against mice baering P388 leukemia (10e6 cells) implanted ip on day 0, after treatment with three ip doses (50 mg/kg) on day 5,9,13 when tumor became systemic. Format: functional. In outline: as §2
Series [8] has as its system Mus musculus. The experiment in a line: Antitumor activity (treated/control) against mice bearing L1210 leukemia implanted ip on day 0, after treatment with single ip dose 0.025 mg/kg on day 1. The class given is functional. To be noted: route intraperitoneal. The essentials:
(§4)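 Mice tumour-implanted on day 0 as in the P388 ip screen. Dosing was iv for P388 (day 1), po for P388 (days 1, 5, 9), and ip for L1210 (day 1) and for B16 melanoma (days 1, 5, 9). Efficacy is T/C % of mean survival time of treated over control mice, at the optimum dose.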

Series [9] concerns Calf thymus DNA. Kind of series: (§5) Effect on thermal denaturation temperature (delta Tm) of helical DNA. The class given is functional. The settings on record: Bos taurus. The essentials:
as §3

For series [10], the system named is Mus musculus. The experiment in a line: Antitumor activity (treated/control) against mice bearing B16 melanoma implanted ip on day 0, after treatment with 3 ip doses 0.0063 mg/kg on day 1,5,9 when tumor had become systemic. Format: functional. To be noted: route intraperitoneal. In outline:
as §4

Series [11] deals with Mus musculus. Kind of series: Antitumor activity (treated/control) against mice bearing P388 leukemia implanted ip on day 0, after treatment with three po doses 0.1 mg/kg on days1,5,9 when the tumor had become systemic. Format: functional. The essentials: as §4
In series [12] the test system is Mus musculus. The experiment in a line: Antitumor activity (treated/control) against mice bearing P388 leukemia implanted ip on day 0, after treatment with single iv dose 0.05 mg/kg on day 1. Format: functional. The essentials: as §4
Series [13] concerns Calf thymus DNA. The series is described as §5. The class given is nucleic-acid assay. To be noted: Bos taurus. In outline:
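ΔTm was taken as the Tm of the drug–calf thymus DNA complex minus the Tm of DNA alone. Drug was at 5.2 × 10^-6 M in 0.01 M phosphate buffer (pH 7) containing EDTA and 5% Me2SO. Values below 1 were considered insignificant binding.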

For series [14], the system named is Mus musculus. The experiment in a line: Antitumor activity against mice baering P388 leukemia (10e6 cells) implanted ip on day 0, after treatment with three ip doses (0.5 mg/kg) on day 5,9,13 when tumor became systemic. Format: functional.
Series [15] deals with Mus musculus. The experiment in a line: Antitumor activity against mice baering P388 leukemia (10e6 cells) implanted ip on day 0, after treatment with three ip doses (0.2 mg/kg) on day 5,9,13 when tumor became systemic. Format: functional. In outline: as §2
Series [16] deals with Mus musculus. Kind of series: Antitumor activity against mice baering P388 leukemia (10e6 cells) implanted ip on day 0, after treatment with single ip dose 0.05 mg/kg on day 1. The class given is functional. The settings on record: route intraperitoneal. The essentials:
as §2

The test system of series [17] is Mus musculus. Kind of series: Antitumor activity against mice baering P388 leukemia (10e6 cells) implanted ip on day 0, after treatment with three ip doses (8 mg/kg) on day 5,9,13 when tumor became systemic. The class given is functional.
For series [18], the system named is Mus musculus. Kind of series: Antitumor activity against mice baering P388 leukemia (10e6 cells) implanted ip on day 0, after treatment with single ip dose 7.5 mg/kg on day 1. The class given is functional. The settings on record: route intraperitoneal.
The test system of series [19] is Mus musculus. The experiment in a line: Antitumor activity against mice bearing P388 leukemia implanted ip on day 0, after treatment with single iv dose 10 mg/kg on day 1. Format: functional.
Series [20] has as its system Mus musculus. Kind of series: Antitumor activity against mice bearing L1210 leukemia implanted ip on day 0, after treatment with single ip dose 10 mg/kg on day 1. The class given is functional. To be noted: route intraperitoneal.
Series [21] has as its system Mus musculus. Kind of series: Antitumor activity against mice bearing P388 leukemia implanted ip on day 0, after treatment with three po doses on day 1,5,9 when the tumor had become systemic; Inactive. Format: functional, organism-based.
Series [22] deals with Mus musculus. The experiment in a line: Antitumor activity against mice bearing B16 melanoma implanted ip on day 0, after treatment with three ip doses 10 mg/kg on day 1,5,9 when tumor had become systemic. The class given is functional. The settings on record: route intraperitoneal.
Series [23] relates to Mus musculus. Kind of series: Antitumor activity against mice baering P388 leukemia (10e6 cells) implanted ip on day 0, after treatment with single ip dose 0.4 mg/kg on day 1. The class given is functional. The settings on record: route intraperitoneal.

Active and inactive are the calls of the source. Bounds are passed on as bounds.

As a reminder, the logD is lipophilicity at a set pH, counting ionised and neutral species. As usually defined, the T/C is the result in the treated group divided by that in the control group, in per cent. In general, ΔTm refers to the shift of the melting midpoint relative to a reference. Take `COc1cccc2c1C(=N)c1c(O)c3c(c(O)c1C2=O)C[C@@](O)(C(=O)CO)CC3OC1CC(N2CCOCC2)C(O)C(C)O1.Cl` (stereo not given in full): the log distribution coefficient (logD) in [1] amounted to 1.8. For the same compound, the results for the ED50 in [2] and in series [5] were 2600 nM and 1300 nM, respectively. In series [3], the T/C was over 215%. The ΔTm in series [4] was determined as 4.3 °C.
In the case of `COc1cccc2c1C(=O)c1c(O)c3c(c(O)c1C2=O)C[C@@](O)(C(C)=O)CC3OC1CC(N2CCOCC2)C(O)C(C)O1.Cl` (stereo not given in full), the logD in series [1] turned out to be 2.31. For the same compound, the ED50 in series [2] is 760 nM; in [5] it was 100 nM. The T/C in series [6] was found to be 155%. For the same compound, the ΔTm in series [4] came to 6.6 °C.
Consider `COc1cccc2c1C(=N)c1c(O)c3c(c(O)c1C2=O)C[C@@](O)(C(O)CO)CC3OC1CC(N2CCOCC2)C(O)C(C)O1.Cl` (stereo not given in full), for which the logD in series [1] turned out to be 1.43. Also, the ED50 was over 100000 nM in series [2] and 24000 nM in series [5]. In series [7], this compound showed a T/C of over 161%. In addition, in [4], the ΔTm was found to be 1.6 °C.
As for `COc1cccc2c1C(=O)c1c(O)c3c(c(O)c1C2=O)C[C@@](O)(C(=O)CO)CC3OC1CC(N2CCOCC2C#N)C(O)C(C)O1` (stereo not given in full), the T/C in series [8] is 164%; in [10], over 148%; in series [11], over 158%; in series [12], 152%. For the same compound, in series [9], the ΔTm turned out to be 8.7 °C. Besides, the results for the ED50 in [2] and in [5] were 3 nM and 0.53 nM, respectively.
Turning to `COc1cccc2c1C(=N)c1c(O)c3c(c(O)c1C2=O)C[C@@](O)(C(=O)CO)CC3OC1CC(N2CCOCC2C#N)C(O)C(C)O1` (stereo not given in full), the logD in series [1] was 1.97. The ΔTm in [13] was 3.2 °C. For the same compound, the ED50 is 31 nM in series [2] and 4.7 nM in series [5]. For the same compound, in series [14], the T/C came to 157%.
Consider `COc1cccc2c1C(=O)c1c(O)c3c(c(O)c1C2=O)C[C@@](O)(C(C)=O)CC3OC1CC(N2CCOCC2C#N)C(O)C(C)O1` (stereo not given in full), for which the ED50 in series [2] amounted to 12 nM; in [5], 2 nM. In [6], the T/C worked out at 175%. The ΔTm in series [4] is 6.3 °C.
`COc1cccc2c1C(=N)c1c(O)c3c(c(O)c1C2=O)C[C@@](O)(C(O)CO)CC3OC1CC(N2CCOCC2C#N)C(O)C(C)O1` (stereo not given in full): the shift in melting temperature (ΔTm) in series [13] is 0.8 °C. In addition, the figures for the ED50 in series [2] and in series [5] were 580 nM and 75 nM, respectively.
With `COc1cccc2c1C(=O)c1c(O)c3c(c(O)c1C2=O)C[C@@](O)(C(O)CO)CC3OC1CC(N2CCOCC2C#N)C(O)C(C)O1` (stereo not given in full), in series [1], the logD came to 1.56. In addition, the T/C in series [15] is 150%; in series [16], 183%. The figures for the ED50 in [2] and in [5] were 21 nM and 3 nM, respectively. Moreover, the ΔTm in [4] was determined as 4.5 °C.
`COc1cccc2c1C(=O)c1c(O)c3c(c(O)c1C2=O)C[C@@](O)(C(C)O)CC3OC1CC(N2CCOCC2)C(O)C(C)O1` (stereo not given in full): the logD in [1] was found to be 2.03. Moreover, the ED50 in [2] is 2200 nM; in series [5] it was 530 nM. Further, in [4], the ΔTm is 4.1 °C.
On to `COc1cccc2c1C(=O)c1c(O)c3c(c(O)c1C2=O)C[C@@](O)(C(=O)CO)C[C@@H]3O[C@H]1C[C@H](N)[C@H](O)[C@H](C)O1.Cl` [DOXORUBICIN HYDROCHLORIDE], for which the T/C was 160% in series [17]; 252% in series [18]; 178% in [19]; 185% in [20]; 278% in [22]. The values for the ED50 in series [2] and in series [5] were 1600 nM and 580 nM, respectively. For the same compound, the T/C entry in series [21] is “inactive”. Moreover, the ΔTm in series [4] stood at 12.8 °C.
As for `COc1cccc2c1C(=O)c1c(O)c3c(c(O)c1C2=O)C[C@@](O)(C(O)CO)CC3OC1CC(N2CCOCC2)C(O)C(C)O1.Cl` (stereo not given in full), in series [23], the T/C was over 145%. Also, the ED50 is 7500 nM in series [2] and 3300 nM in series [5]. Also, in series [4], the ΔTm was found to be 3.9 °C.
`COc1cccc2c1C(=O)c1c(O)c3c(c(O)c1C2=O)C[C@@](O)(C(C)=O)C[C@@H]3O[C@H]1C[C@H](N)[C@H](O)[C@H](C)O1.Cl` [DAUNORUBICIN HYDROCHLORIDE]: the logD in series [1] turned out to be 0.66. For the same compound, the T/C in series [17] was 130%. For the same compound, the results for the ED50 in [2] and in series [5] were 660 nM and 330 nM, respectively. Further, the ΔTm in series [4] was determined as 10.5 °C.
For the compound `COc1cccc2c1C(=O)c1c(O)c3c(c(O)c1C2=O)C[C@@](O)(C(=O)CO)CC3OC1CC(N2CCOCC2)C(O)C(C)O1.Cl` (stereo not given in full), the pH-dependent lipophilicity (logD) in series [1] came out at 1.73. In addition, the ED50 stood at 710 nM in [2] and 170 nM in series [5]. This compound registered a T/C in [16] of 182%. The ΔTm in [4] was 9.6 °C.
As to `COc1cccc2c1C(=O)c1c(O)c3c(c(O)c1C2=O)C[C@@](O)(C(C)O)CC3OC1CC(N2CCOCC2C#N)C(O)C(C)O1` (stereo not given in full), the figures for the ED50 in [2] and in [5] were 19 nM and 2 nM, respectively. Moreover, the ΔTm in [4] turned out to be 4.2 °C.
